In PMC2529378 (Evidence-based Complementary and Alternative Medicine : eCAM, 2007):
Marks after values point to notes of the source that are not given here.

Tests used:
human ERβ = human ERβ (Homo sapiens, UniProt Q92731); experiment: Ligand binding assay for ERβ
human ERα = biological target: T1, human ERα (Homo sapiens, UniProt P03372); experiment: Ligand binding assay for ERα
T1 sequence (P03372 1-595): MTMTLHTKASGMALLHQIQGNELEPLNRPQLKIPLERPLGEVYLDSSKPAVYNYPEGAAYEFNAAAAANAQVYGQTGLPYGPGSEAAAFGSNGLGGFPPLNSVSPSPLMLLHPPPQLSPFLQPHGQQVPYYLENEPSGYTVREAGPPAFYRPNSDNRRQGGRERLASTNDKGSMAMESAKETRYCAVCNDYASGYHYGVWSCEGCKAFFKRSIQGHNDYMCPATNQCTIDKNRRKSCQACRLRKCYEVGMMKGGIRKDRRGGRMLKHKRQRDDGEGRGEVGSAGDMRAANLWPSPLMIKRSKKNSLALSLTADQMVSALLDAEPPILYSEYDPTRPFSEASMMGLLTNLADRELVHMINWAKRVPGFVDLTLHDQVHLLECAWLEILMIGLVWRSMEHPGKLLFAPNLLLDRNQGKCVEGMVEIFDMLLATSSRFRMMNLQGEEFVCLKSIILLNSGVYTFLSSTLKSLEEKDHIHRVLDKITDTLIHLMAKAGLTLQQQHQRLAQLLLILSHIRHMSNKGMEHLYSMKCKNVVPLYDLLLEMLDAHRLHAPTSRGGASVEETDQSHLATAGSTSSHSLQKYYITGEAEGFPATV

uterus of immature rats = experiment: Uterotrophic assay in immature female rats; format: in vivo, Sprague Dawley rats; details: 3 days; for Body weight, mean / Uterus wet weight, mean / Uterus/body weight: immature female rats; for Change in wet uterine weight: immature rats
In short: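 Female Sprague Dawley rats were housed at 23±1°C on a standard diet. From postnatal day 20 they were injected s.c. once daily for 3 days at 10 ml/kg in sesame oil. Doses were test compound at 1 g/kg/day or 17α-ethynylestradiol at 0.1 or 3 µg/kg/day; controls got sesame oil. Vaginal opening and clinical signs were monitored. On day 23, 27 h after the last dose, uteri were excised with ovaries attached and weighed. Dunnett's test was used versus controls.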

[1] = test system: luminal epithelium of the uterus; experiment: Histology of uterine luminal epithelial cell height in immature rats; format: in vivo, Sprague Dawley rats; details: 3 days
In short: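 Rats got daily s.c. doses for 3 days from postnatal day 20 and were killed 27 h after the last dose. Uteri were fixed in Bouin's solution for 24 h, paraffin-embedded, cut as 8 µm serial cross sections and H&E-stained. Luminal epithelial cell height was measured by light microscopy in the mid-region of each horn, in five areas from five sections ~160 µm apart. Mean and SD were reported; Dunnett's test compared groups with sesame-oil controls.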

MCF-7 cells = experiment: MCF-7 cell proliferation assay; format: cell-based, human; details: 1 μM
In short: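 MCF-7 cells were kept in RPMI-1640 with 10% heat-inactivated FBS at 37°C and 5% CO2. Cells were seeded at 10 000 cells/well in phenol red-free RPMI-1640 with 10% charcoal dextran-treated FBS. After 1 day the medium was changed and cells received test compound (0.001–0.1 mM) or 0.5 nM E2, with or without 1 µM tamoxifen. After three days, proliferation was read by colorimetric MTT assay. Mean and SD of six experiments.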

[2] = 1 g kg^−1 day^−1 s.c., vs vehicle-treated controls

Chain of human ERβ (Q92731 whole entry): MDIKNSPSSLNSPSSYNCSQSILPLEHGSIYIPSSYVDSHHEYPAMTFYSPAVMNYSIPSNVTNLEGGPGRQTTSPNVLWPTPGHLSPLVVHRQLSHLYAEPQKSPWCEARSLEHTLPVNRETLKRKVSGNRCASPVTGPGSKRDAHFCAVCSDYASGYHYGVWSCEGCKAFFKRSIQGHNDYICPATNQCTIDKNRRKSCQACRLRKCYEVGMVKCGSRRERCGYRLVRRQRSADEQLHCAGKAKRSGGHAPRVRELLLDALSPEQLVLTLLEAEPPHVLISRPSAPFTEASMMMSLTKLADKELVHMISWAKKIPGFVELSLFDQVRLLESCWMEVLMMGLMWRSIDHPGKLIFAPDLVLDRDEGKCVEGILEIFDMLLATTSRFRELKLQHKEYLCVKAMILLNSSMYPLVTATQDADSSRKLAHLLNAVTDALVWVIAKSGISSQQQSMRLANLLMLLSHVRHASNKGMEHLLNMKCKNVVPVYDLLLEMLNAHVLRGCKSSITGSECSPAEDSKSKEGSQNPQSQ

IC50 (human ERβ) | Effect upon the ability of E2 to bind to ERα (human ERα) | Structure (SMILES) | Body weight, mean (uterus of immature rats; 1 g kg^−1 day^−1 s.c.) | Uterus wet weight, mean (uterus of immature rats; 1 g kg^−1 day^−1 s.c.) | Uterus/body weight (uterus of immature rats; 1 g kg^−1 day^−1 s.c.) | Change in wet uterine weight (uterus of immature rats; 1 g kg^−1 day^−1 s.c.) | Hypertrophy of the uterine luminal epithelium [1, 2] | Effect on MCF-7 proliferation when administered alone (MCF-7 cells) | Body weight, mean (uterus of immature rats; 0.1 μg kg^−1 day^−1 s.c.) | Uterus wet weight, mean (uterus of immature rats; 0.1 μg kg^−1 day^−1 s.c.) | Uterus/body weight (uterus of immature rats; 0.1 μg kg^−1 day^−1 s.c.) | Body weight, mean (uterus of immature rats; 3 μg kg^−1 day^−1 s.c.) | Uterus wet weight, mean (uterus of immature rats; 3 μg kg^−1 day^−1 s.c.) | Uterus/body weight (uterus of immature rats; 3 μg kg^−1 day^−1 s.c.) | Increase in wet uterine weight compared with vehicle-treated controls (uterus of immature rats; doses of 0.1 and 3 μg kg^−1 day^−1 s.c.) | Hypertrophy of the uterine luminal epithelium (luminal height) ([1]; 0.1 μg kg^−1 day^−1 s.c.) | Hypertrophy of the uterine luminal epithelium ([1]; 3 μg kg^−1 day^−1 s.c.)
90 µM | little or no effect | O=C(O)/C=C/CCCCCCCO [10H2DA, 10-hydroxy-trans-2-decenoic acid] | 42.9 ^* g | 25.9 mg | 0.59 | did not detect an increase | mild hypertrophy |  |  |  |  |  |  |  |  |  | 
 |  | CC/C(=C(\c1ccccc1)c1ccc(OCCN(C)C)cc1)c1ccccc1 [tamoxifen] |  |  |  |  |  | no effect on proliferation |  |  |  |  |  |  |  |  | 
17 µM | little or no effect | CCCCCCC/C=C/C(=O)O [2DEA, trans-2-decenoic acid] | 45.9 g | 22.9 mg | 0.51 | did not detect an increase | mild hypertrophy |  |  |  |  |  |  |  |  |  | 
6 µM | little or no effect | C=C(CC[C@@H](C)[C@H]1CC[C@H]2[C@@H]3CC=C4C[C@@H](O)CC[C@]4(C)[C@H]3CC[C@]12C)C(C)C [24MET, 24-methylenecholesterol] | 47.5 g | 25.9 mg | 0.55 | did not detect an increase | mild hypertrophy |  |  |  |  |  |  |  |  |  | 
 |  | C#C[C@]1(O)CC[C@H]2[C@@H]3CCc4cc(O)ccc4[C@H]3CC[C@@]21C [17αEE2, 17α-ethynylestradiol, reference compound] |  |  |  |  |  |  | 47.9 g | 41.0 ^** mg | 0.87 | 47.1 g | 115 ^** mg | 2.5 | over 1.5 fold | only a mild increase in luminal height | marked hypertrophy

Structure (SMILES) | IC50 (human ERβ) | Effect upon the ability of E2 to bind to ERα (human ERα) | Body weight, mean (uterus of immature rats; 1 g kg^−1 day^−1 s.c.) | Uterus wet weight, mean (uterus of immature rats; 1 g kg^−1 day^−1 s.c.) | Uterus/body weight (uterus of immature rats; 1 g kg^−1 day^−1 s.c.) | Change in wet uterine weight (uterus of immature rats; 1 g kg^−1 day^−1 s.c.) | Hypertrophy of the uterine luminal epithelium [1, 2] | Effect on MCF-7 proliferation when administered alone (MCF-7 cells) | Body weight, mean (uterus of immature rats; 0.1 μg kg^−1 day^−1 s.c.) | Uterus wet weight, mean (uterus of immature rats; 0.1 μg kg^−1 day^−1 s.c.) | Uterus/body weight (uterus of immature rats; 0.1 μg kg^−1 day^−1 s.c.) | Body weight, mean (uterus of immature rats; 3 μg kg^−1 day^−1 s.c.) | Uterus wet weight, mean (uterus of immature rats; 3 μg kg^−1 day^−1 s.c.) | Uterus/body weight (uterus of immature rats; 3 μg kg^−1 day^−1 s.c.) | Increase in wet uterine weight compared with vehicle-treated controls (uterus of immature rats; doses of 0.1 and 3 μg kg^−1 day^−1 s.c.) | Hypertrophy of the uterine luminal epithelium (luminal height) ([1]; 0.1 μg kg^−1 day^−1 s.c.) | Hypertrophy of the uterine luminal epithelium ([1]; 3 μg kg^−1 day^−1 s.c.)
O=C(O)CCCCCCCCCO [10HDA, 10-hydroxydecanoic acid] | 140 µM | little or no effect | 45.8 g | 25.2 mg | 0.55 | did not detect an increase | mild hypertrophy |  |  |  |  |  |  |  |  |  | 
